Laboratory results from ChEMBL document CHEMBL2417469, “Synthesis of novel analogs of 2-pyrazoline obtained from [(7-chloroquinolin-4-yl)amino]chalcones and hydrazine as potential antitumor and antimalarial agents” (Eur J Med Chem, 2013).

How the values were obtained:
[1] = Toxicity in RBC (unknown origin) assessed as hemolysis after 48 hrs at 20 to 80 ug/ml by spectrophotometry; format: cell-based, Erythrocyte; conditions: red blood cells (RBC); read-out: Activity
In short: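 Red blood cells at 5% hematocrit in RPMI 1640 exposed to 20, 40 and 80 µg/mL for 48 h at 37 °C; free hemoglobin read spectrophotometrically at 542 nm.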

Plasmodium falciparum = test: Antimalarial activity against Plasmodium falciparum NF54 infected in human serum at 20 ug/ml after 48 hrs by fluorometric method; format: functional
In short: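 Asynchronous P. falciparum NF54 at 1.5–2% parasitemia, 5% hematocrit in RPMI with 10% human serum, exposed 48 h at 37 °C under 90% N2/5% CO2/5% O2 at the stated concentration; parasite DNA stained with ethidium bromide after proteinase K lysis; viability % = (Flu treated − medium)/(Flu untreated − medium) ×100; triplicate.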

MDA-MB-468 = test: Cytotoxicity against human MDA-MB-468 cells after 48 hrs by SRB assay; format: functional; conditions: MDA-MB-468, 48 h
In short: (§1)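 NCI 60-cell-line screen. Cells preincubated 24 h at 37 °C, 5% CO2; time-zero plates TCA-fixed. Compounds dissolved in DMSO and tested at five concentrations (100, 10, 1.0, 0.1, 0.01 µM) for 48 h continuous exposure. Adherent cells fixed with cold TCA (10% final), then SRB stained; absorbance at 515 nm. GI50, TGI and LC50 calculated from growth relative to time-zero and untreated controls.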

BT-549 = test: Cytotoxicity against human BT549 cells after 48 hrs by SRB assay; format: functional; conditions: BT-549, 48 h; in short: as §1
Hs-578T = test: Cytotoxicity against human Hs578T cells after 48 hrs by SRB assay; format: functional; in short: as §1
MCF7 = test: Cytotoxicity against human MCF7 cells after 48 hrs by SRB assay; format: functional; conditions: MCF7, 48 h; for CC50: read-out: LC50 (the source's name); in short: as §1
CAKI-1 = test: Cytotoxicity against human Caki1 cells after 48 hrs by SRB assay; format: functional; conditions: CAKI-1, 48 h; in short: as §1
RXF 393 = test: Cytotoxicity against human RXF393 cells after 48 hrs by SRB assay; format: functional; conditions: RXF 393, 48 h; in short: as §1
ACHN = test: Cytotoxicity against human ACHN cells after 48 hrs by SRB assay; format: functional; conditions: for CC50: read-out: LC50 (the source's name); in short: as §1
SK-OV-3 = test: Cytotoxicity against human SKOV3 cells after 48 hrs by SRB assay; format: functional; conditions: SK-OV-3, 48 h; in short: as §1
NCI/ADR-RES = test: Cytotoxicity against human NCI/ADR-RES cells after 48 hrs by SRB assay; format: functional; conditions: for CC50: read-out: LC50 (the source's name); in short: as §1
OVCAR-8 = test: Cytotoxicity against human OVCAR8 cells after 48 hrs by SRB assay; format: functional; conditions: OVCAR-8, 48 h; in short: as §1
OVCAR-5 = test: Cytotoxicity against human OVCAR5 cells after 48 hrs by SRB assay; format: functional; conditions: OVCAR-5, 48 h; in short: as §1
IGROV-1 = test: Cytotoxicity against human IGROV1 cells after 48 hrs by SRB assay; format: functional; conditions: IGROV-1, 48 h; in short: as §1
U-251 = test: Cytotoxicity against human U251 cells after 48 hrs by SRB assay; format: functional; conditions: U-251, 48 h; for CC50: read-out: LC50 (the source's name)
In short: (§2)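 NCI 60-cell screen. Cells grew 24 h (37 °C, 5% CO2) before compound was added. Compounds were in DMSO and diluted in medium with gentamicin, then tested at five levels (100, 10, 1.0, 0.1, 0.01 µM) with 48 h continuous exposure. Adherent cells were fixed with TCA (10% final) and stained with 0.4% SRB, absorbance read at 515 nm. A time-zero plate was included. LC50 is the concentration giving 50% loss of protein relative to time zero.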

SF-539 = test: Cytotoxicity against human SF539 cells after 48 hrs by SRB assay; format: functional; conditions: SF-539, 48 h; for CC50: read-out: LC50 (the source's name); in short: as §1
SW-620 = test: Cytotoxicity against human SW620 cells after 48 hrs by SRB assay; format: functional; conditions: SW-620, 48 h; in short: as §2
SF-268 = test: Cytotoxicity against human SF268 cells after 48 hrs by SRB assay; format: functional; conditions: SF-268, 48 h; in short: as §1
HCT-15 = test: Cytotoxicity against human HCT15 cells after 48 hrs by SRB assay; format: functional; conditions: HCT-15, 48 h; in short: as §1
HT-29 = test: Cytotoxicity against human HT-29 cells after 48 hrs by SRB assay; format: functional; conditions: HT-29, 48 h; in short: as §1
NCI-H460 = test: Cytotoxicity against human NCI-H460 cells after 48 hrs by SRB assay; format: functional; conditions: NCI-H460, 48 h; in short: as §1
[2] = Cytotoxicity against human EKVX cells after 48 hrs by SRB assay; format: functional; in short: as §1
SR = test: Cytotoxicity against human SR cells after 48 hrs by SRB assay; format: functional; in short: as §2
K562 = test: Cytotoxicity against human K562 cells after 48 hrs by SRB assay; format: functional; conditions: K562, 48 h; in short: as §1
HL-60(TB) = test: Cytotoxicity against human HL-60(TB) cells after 48 hrs by SRB assay; format: functional; conditions: HL-60, 48 h; for CC50: read-out: LC50 (the source's name); in short: as §1

COc1cc(C2CC(c3cccc(Nc4ccnc5cc(Cl)ccc45)c3)=NN2C=O)cc(OC)c1OC (centres undefined)
hemolysis at 48 h [1]: 3.4%
inhibition at 20 µg/mL (Plasmodium falciparum): 24.6%
GI50 (MDA-MB-468): 300 nM
LC50 (MDA-MB-468): 23.3 µM
GI50 (BT-549): 390 nM
LC50 (50% net cell kill vs time zero) (BT-549): 4.61 µM
GI50 (Hs-578T): 680 nM
LC50 (50% net cell kill) (Hs-578T): > 100 µM
GI50 (MCF7): 370 nM
CC50 (MCF7): > 100 µM
GI50 (CAKI-1): 550 nM
LC50 (CAKI-1): 12.1 µM
GI50 (RXF 393): 1540 nM
LC50 (concentration killing 50% of cells) (RXF 393): 73.4 µM
GI50 (ACHN): 1270 nM
CC50 (ACHN): > 100 µM
GI50 (SK-OV-3): 1.4 µM
LC50 (concentration killing 50% of cells) (SK-OV-3): > 100 µM
GI50 (NCI/ADR-RES): 1360 nM
CC50 (NCI/ADR-RES): > 100 µM
GI50 (OVCAR-8): 2.06 µM
LC50 (50% net cell kill) (OVCAR-8): > 100 µM
GI50 (OVCAR-5): 4.32 µM
LC50 (OVCAR-5): > 100 µM
GI50 (IGROV-1): 3.29 µM
LC50 (concentration killing 50% of cells relative to time zero) (IGROV-1): > 100 µM
GI50 (U-251): 450 nM
CC50 (U-251): > 100 µM
GI50 (SF-539): 810 nM
CC50 (SF-539): 55.5 µM
GI50 (SW-620): 470 nM
LC50 (SW-620): > 100 µM
GI50 (SF-268): 2.55 µM
LC50 (SF-268): > 100 µM
GI50 (HCT-15): 550 nM
LC50 (concentration killing 50% of cells relative to time zero) (HCT-15): > 100 µM
GI50 (HT-29): 400 nM
LC50 (HT-29): 4.99 µM
GI50 (NCI-H460): 420 nM
LC50 (NCI-H460): > 100 µM
GI50 [2]: 980 nM
LC50 [2]: > 100 µM
GI50 (SR): 340 nM
LC50 (SR): > 100 µM
GI50 (K562): 430 nM
LC50 (concentration killing 50% of cells) (K562): > 100 µM
GI50 (HL-60(TB)): 260 nM
CC50 (HL-60(TB)): 3.97 µM

O=CN1N=C(c2ccc(Nc3ccnc4cc(Cl)ccc34)cc2)CC1c1ccccc1 (centres undefined)
hemolysis at 48 h [1]: 3.8%
inhibition at 20 µg/mL (Plasmodium falciparum): 20.2%
GI50 (MDA-MB-468): 980 nM
LC50 (MDA-MB-468): 10 µM
GI50 (BT-549): 3810 nM
LC50 (50% net cell kill vs time zero) (BT-549): 53.8 µM
GI50 (Hs-578T): 3770 nM
LC50 (50% net cell kill) (Hs-578T): > 100 µM
GI50 (MCF7): 3420 nM
CC50 (MCF7): > 100 µM
GI50 (CAKI-1): 3820 nM
LC50 (CAKI-1): > 100 µM
GI50 (RXF 393): 2200 nM
LC50 (concentration killing 50% of cells) (RXF 393): > 100 µM
GI50 (ACHN): 4210 nM
CC50 (ACHN): > 100 µM
GI50 (SK-OV-3): 11.3 µM
LC50 (concentration killing 50% of cells) (SK-OV-3): > 100 µM
GI50 (NCI/ADR-RES): 2690 nM
CC50 (NCI/ADR-RES): > 100 µM
GI50 (OVCAR-8): 4.53 µM
LC50 (50% net cell kill) (OVCAR-8): > 100 µM
GI50 (OVCAR-5): 19.8 µM
LC50 (OVCAR-5): > 100 µM
GI50 (IGROV-1): 9.36 µM
LC50 (concentration killing 50% of cells relative to time zero) (IGROV-1): > 100 µM
GI50 (U-251): 3120 nM
CC50 (U-251): > 100 µM
GI50 (SF-539): 4570 nM
CC50 (SF-539): 99.2 µM
GI50 (SW-620): 2730 nM
LC50 (SW-620): 68.7 µM
GI50 (SF-268): 3.96 µM
LC50 (SF-268): > 100 µM
GI50 (HCT-15): 2540 nM
LC50 (concentration killing 50% of cells relative to time zero) (HCT-15): > 100 µM
GI50 (HT-29): 3210 nM
LC50 (HT-29): > 100 µM
GI50 (NCI-H460): 3960 nM
LC50 (NCI-H460): > 100 µM
GI50 [2]: 4940 nM
LC50 [2]: > 100 µM
GI50 (SR): 1770 nM
LC50 (SR): > 100 µM
GI50 (HL-60(TB)): 2660 nM
CC50 (HL-60(TB)): 72.5 µM
